Reference: ChEMBL document CHEMBL1152649, “Synthesis, cytotoxicity and human telomerase inhibition activities of a series of 1,2-heteroannelated anthraquinones and anthra[1,2-d]imidazole-6,11-dione homologues” (2009)

Key:
[1] = Growth inhibition of human Hs 578T cells; type: functional
Outline: (§1)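 NCI 60 cancer cell line screen run per the Developmental Therapeutics Program protocol. Dose–response curves were plotted against log10 drug concentration for each cell line within its subpanel, and mean graph midpoint values were calculated.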

BT-549 = assay: Growth inhibition of human BT549 cells; type: functional; outline: as §1
SW-620 = assay: Antiproliferative activity against human SW620 cells assessed as cell growth at 10 uM; type: functional; details: read-out: Activity
Outline: (§2)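 NCI 60 cell line panel, single dose (10^-5 M), run per the Developmental Therapeutics Program protocol (one dose mean graph). Each result is the growth percentage of treated cells relative to untreated control cells.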

MDA-MB-231 = assay: Antiproliferative activity against human MDA-MB-231 cells assessed as cell growth at 10 uM; type: functional; details: read-out: Activity
Outline: (§3)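 NCI 60 cell line panel, single-dose screen (10^-5 M) run by the developmental therapeutics program protocol. Results are given as growth percent of treated cells relative to untreated control cells for each line.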

MDA-MB-435 [2] = assay: Antiproliferative activity against human MDA-MB-435 cells assessed as cell growth at 10 uM; type: functional; details: read-out: Activity; outline: as §3
MDA-MB-468 = assay: Antiproliferative activity against human MDA-MB-468 cells assessed as cell growth at 10 uM; type: functional; details: read-out: Activity; outline: as §3
OVCAR-4 = assay: Antiproliferative activity against human OVCAR4 cells assessed as cell growth at 10 uM; type: functional; details: read-out: Activity; outline: as §3
MOLT-4 [3] = assay: Antiproliferative activity against human MOLT4 cells assessed as cell growth at 10 uM; type: functional; details: read-out: Activity; outline: as §3
ACHN [4] = assay: Antiproliferative activity against human ACHN cells assessed as cell growth at 10 uM; type: functional; details: read-out: Activity; outline: as §3
CAKI-1 [5] = assay: Antiproliferative activity against human Caki1 cells assessed as cell growth at 10 uM; type: functional; details: read-out: Activity; outline: as §3
RXF 393 = assay: Antiproliferative activity against human RXF393 cells assessed as cell growth at 10 uM; type: functional; details: read-out: Activity; outline: as §3
UO-31 = assay: Antiproliferative activity against human UO31 cells assessed as cell growth at 10 uM; type: functional; details: read-out: Activity; outline: as §2
LOX IMVI = assay: Antiproliferative activity against human LOXIMVI cells assessed as cell growth at 10 uM; type: functional; details: read-out: Activity; outline: as §3
UACC-62 = assay: Antiproliferative activity against human UACC62 cells assessed as cell growth at 10 uM; type: functional; details: read-out: Activity; outline: as §2
SF-268 [6] = assay: Antiproliferative activity against human SF268 cells assessed as cell growth at 10 uM; type: functional; details: read-out: Activity; outline: as §3
SF-539 = assay: Antiproliferative activity against human SF539 cells assessed as cell growth at 10 uM; type: functional; details: read-out: Activity; outline: as §3
SNB-75 [7] = assay: Antiproliferative activity against human SNB75 cells assessed as cell growth at 10 uM; type: functional; details: read-out: Activity; outline: as §2
K562 = assay: Growth inhibition of human K562 cells; type: functional; outline: as §1
MOLT-4 [8] = assay: Growth inhibition of human MOLT4 cells; type: functional; outline: as §1
NCI-H322M = assay: Growth inhibition of human NCI-H322M cells; type: functional; outline: as §1
COLO 205 = assay: Growth inhibition of human COLO205 cells; type: functional; outline: as §1
KM12 [9] = assay: Growth inhibition of human KM12 cells; type: functional; outline: as §1
SF-268 [10] = assay: Growth inhibition of human SF268 cells; type: functional
Outline: (§4)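 Assayed in the NCI 60 human cancer cell line panel under the Developmental Therapeutics Program protocol. For each line, dose–response curves were plotted against log10 drug concentration. In the one-dose screen at 10^-5 M, growth was given as percent of untreated control cells, and mean graph midpoint values were averaged.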

SNB-19 = assay: Growth inhibition of human SNB19 cells; type: functional; outline: as §4
SNB-75 [11] = assay: Growth inhibition of human SNB75 cells; type: functional; outline: as §4
MDA-MB-435 [12] = assay: Growth inhibition of human MDA-MB-435 cells; type: functional; outline: as §1
SK-MEL-28 = assay: Growth inhibition of human SK-MEL-28 cells; type: functional; outline: as §4
IGROV-1 = assay: Growth inhibition of human IGROV1 cells; type: functional; outline: as §1
OVCAR-3 = assay: Growth inhibition of human OVCAR-3 cells; type: functional; outline: as §1
OVCAR-8 = assay: Growth inhibition of human OVCAR8 cells; type: functional; outline: as §1
NCI/ADR-RES = assay: Growth inhibition of human NCI/ADR-RES cells; type: functional; outline: as §1
786-0 = assay: Growth inhibition of human 786-0 cells; type: functional; outline: as §1
A498 = assay: Growth inhibition of human A498 cells; type: functional; outline: as §1
ACHN [13] = assay: Growth inhibition of human ACHN cells; type: functional; outline: as §1
CAKI-1 [14] = assay: Growth inhibition of human Caki1 cells; type: functional; outline: as §1
SN12C = assay: Growth inhibition of human SN12C cells; type: functional; outline: as §4
TK-10 = assay: Growth inhibition of human TK10 cells; type: functional; outline: as §4
MCF7 = assay: Growth inhibition of human MCF7 cells; type: functional; outline: as §1
NCI-H522 = assay: Antiproliferative activity against human NCI-H522 cells assessed as cell growth at 10 uM; type: functional; details: read-out: Activity; outline: as §3
HCT-116 = assay: Antiproliferative activity against human HCT116 cells assessed as cell growth at 10 uM; type: functional; details: read-out: Activity; outline: as §3
HCT-15 = assay: Antiproliferative activity against human HCT15 cells assessed as cell growth at 10 uM; type: functional; details: read-out: Activity; outline: as §3
KM12 [15] = assay: Antiproliferative activity against human KM12 cells assessed as cell growth at 10 uM; type: functional; details: read-out: Activity; outline: as §3
[16] = molecular target: Telomerase reverse transcriptase (Homo sapiens) (UniProt O14746); assay: Inhibition of TERT in human H1299 cells assessed as residual transcriptional activity at 10 uM after 24 hrs by SEAP reporter gene assay; values are per cent of control
[17] = read-out: LC50 (the source's name)

Telomerase reverse transcriptase (Homo sapiens), sequence (O14746 whole entry): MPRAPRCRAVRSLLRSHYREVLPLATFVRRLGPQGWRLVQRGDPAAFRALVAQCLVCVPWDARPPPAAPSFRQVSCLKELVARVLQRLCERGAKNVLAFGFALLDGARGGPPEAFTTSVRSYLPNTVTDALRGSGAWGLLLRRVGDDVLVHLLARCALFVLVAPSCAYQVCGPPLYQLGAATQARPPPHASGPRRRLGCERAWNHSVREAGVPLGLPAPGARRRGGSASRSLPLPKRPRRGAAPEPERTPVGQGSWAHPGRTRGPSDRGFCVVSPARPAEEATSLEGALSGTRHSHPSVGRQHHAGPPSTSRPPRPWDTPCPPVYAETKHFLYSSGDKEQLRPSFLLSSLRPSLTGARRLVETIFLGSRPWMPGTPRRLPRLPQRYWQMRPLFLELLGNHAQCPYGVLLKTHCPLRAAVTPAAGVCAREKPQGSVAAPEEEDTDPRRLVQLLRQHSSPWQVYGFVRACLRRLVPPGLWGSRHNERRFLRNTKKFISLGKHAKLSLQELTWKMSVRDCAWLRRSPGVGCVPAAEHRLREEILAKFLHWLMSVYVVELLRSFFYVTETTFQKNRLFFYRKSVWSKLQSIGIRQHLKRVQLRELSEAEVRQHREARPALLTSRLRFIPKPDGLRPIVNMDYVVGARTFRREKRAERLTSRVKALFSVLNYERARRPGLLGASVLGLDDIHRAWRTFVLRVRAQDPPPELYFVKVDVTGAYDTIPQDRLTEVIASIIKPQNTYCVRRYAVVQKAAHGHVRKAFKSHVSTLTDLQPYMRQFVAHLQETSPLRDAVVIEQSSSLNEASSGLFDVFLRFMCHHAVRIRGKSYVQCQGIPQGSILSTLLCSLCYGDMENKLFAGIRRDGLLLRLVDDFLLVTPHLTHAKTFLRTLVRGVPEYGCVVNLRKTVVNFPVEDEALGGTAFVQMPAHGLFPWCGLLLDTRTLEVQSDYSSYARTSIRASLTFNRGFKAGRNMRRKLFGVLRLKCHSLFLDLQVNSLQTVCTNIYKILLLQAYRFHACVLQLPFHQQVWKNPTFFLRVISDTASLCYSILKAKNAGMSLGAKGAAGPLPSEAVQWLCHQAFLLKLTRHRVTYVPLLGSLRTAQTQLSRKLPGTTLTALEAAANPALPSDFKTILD

Q: Which results are given for `O=C1c2ccccc2C(=O)c2c1ccc1nccnc21`?
A: GI50 [1]: 14.1 µM; LC50 [1]: > 100 µM; TGI [1]: 91.4 µM; GI50 (BT-549): 12.2 µM; LC50 (BT-549): > 100 µM; TGI (BT-549): 93.5 µM; growth at 10 µM (SW-620): 39.2%; growth at 10 µM (MDA-MB-231): 81.4%; growth at 10 µM (MDA-MB-435 [2]): 102%; growth at 10 µM (MDA-MB-468): 75.3%; growth at 10 µM (OVCAR-4): 94.2%; growth at 10 µM (MOLT-4 [3]): 22.9%; growth at 10 µM (ACHN [4]): 46.5%; growth at 10 µM (CAKI-1 [5]): 87.9%; growth at 10 µM (RXF 393): 105%; growth at 10 µM (UO-31): 51.5%; growth at 10 µM (LOX IMVI): 44.2%; growth at 10 µM (UACC-62): 90.5%; growth at 10 µM (SF-268 [6]): 68%; growth at 10 µM (SF-539): 40.7%; growth at 10 µM (SNB-75 [7]): 105%; GI50 (K562): 0.07 µM; LC50 (K562): > 100 µM; TGI (K562): > 100 µM; GI50 (MOLT-4 [8]): 3.65 µM; TGI (MOLT-4 [8]): > 100 µM; CC50 (MOLT-4 [8]; [17]): > 100 µM; GI50 (NCI-H322M): 16.3 µM; TGI (NCI-H322M): 96.1 µM; CC50 (NCI-H322M; [17]): > 100 µM; GI50 (COLO 205): 3.4 µM; TGI (COLO 205): 28.4 µM; CC50 (COLO 205; [17]): > 100 µM; GI50 (KM12 [9]): 5.26 µM; TGI (KM12 [9]): 49.5 µM; CC50 (KM12 [9]; [17]): > 100 µM; GI50 (SF-268 [10]): 4.98 µM; TGI (SF-268 [10]): > 100 µM; CC50 (SF-268 [10]; [17]): > 100 µM; GI50 (SNB-19): 13.4 µM; TGI (SNB-19): > 100 µM; CC50 (SNB-19; [17]): > 100 µM; GI50 (SNB-75 [11]): 11.9 µM; TGI (SNB-75 [11]): > 100 µM; CC50 (SNB-75 [11]; [17]): > 100 µM; GI50 (MDA-MB-435 [12]): 11.1 µM; TGI (MDA-MB-435 [12]): 23.7 µM; CC50 (MDA-MB-435 [12]; [17]): 50.4 µM; GI50 (SK-MEL-28): 21 µM; TGI (SK-MEL-28): 91.1 µM; CC50 (SK-MEL-28; [17]): > 100 µM; GI50 (IGROV-1): 2.55 µM; TGI (IGROV-1): 35.9 µM; CC50 (IGROV-1; [17]): > 100 µM; GI50 (OVCAR-3): 2.34 µM; TGI (OVCAR-3): 12.5 µM; CC50 (OVCAR-3; [17]): > 100 µM; GI50 (OVCAR-8): 5.07 µM; TGI (OVCAR-8): > 100 µM; CC50 (OVCAR-8; [17]): > 100 µM; GI50 (NCI/ADR-RES): 5.68 µM; TGI (NCI/ADR-RES): > 100 µM; CC50 (NCI/ADR-RES; [17]): > 100 µM; GI50 (786-0): 8.87 µM; TGI (786-0): > 100 µM; CC50 (786-0; [17]): > 100 µM; GI50 (A498): 9.31 µM; TGI (A498): 50.3 µM; CC50 (A498; [17]): > 100 µM; GI50 (ACHN [13]): 3.85 µM; TGI (ACHN [13]): > 100 µM; CC50 (ACHN [13]; [17]): > 100 µM; GI50 (CAKI-1 [14]): 5.83 µM; TGI (CAKI-1 [14]): > 100 µM; CC50 (CAKI-1 [14]; [17]): > 100 µM; GI50 (SN12C): 13.2 µM; TGI (SN12C): 92.7 µM; CC50 (SN12C; [17]): > 100 µM; GI50 (TK-10): 5 µM; TGI (TK-10): > 100 µM; CC50 (TK-10; [17]): > 100 µM; GI50 (MCF7): 0.72 µM; TGI (MCF7): 29.8 µM; CC50 (MCF7; [17]): > 100 µM; growth at 10 µM (NCI-H522): 24.1%; growth at 10 µM (HCT-116): 53.3%; growth at 10 µM (HCT-15): 52.1%; growth at 10 µM (KM12 [15]): 61%; residual activity [16]: 26%
